Assay outcomes from PubChem.
Sampled rows, rich in hits. Any-hit rate of the full collection: about 1.9%.
Hck Nef HTS = inhibitors of human Hck kinase activated by Nef. P08631. Recombinant Hck-YEEI plus Nef, Z-Lyte FRET kinase assay. inhibition, % at 20 µM. actives 0.68% (n = 220,000). AID 463187;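 active = Hck-Nef kinase inhibition above about 50%, limit read from the data; inactive = inhibition below that limit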
Target sequence (P08631 whole entry, looked up): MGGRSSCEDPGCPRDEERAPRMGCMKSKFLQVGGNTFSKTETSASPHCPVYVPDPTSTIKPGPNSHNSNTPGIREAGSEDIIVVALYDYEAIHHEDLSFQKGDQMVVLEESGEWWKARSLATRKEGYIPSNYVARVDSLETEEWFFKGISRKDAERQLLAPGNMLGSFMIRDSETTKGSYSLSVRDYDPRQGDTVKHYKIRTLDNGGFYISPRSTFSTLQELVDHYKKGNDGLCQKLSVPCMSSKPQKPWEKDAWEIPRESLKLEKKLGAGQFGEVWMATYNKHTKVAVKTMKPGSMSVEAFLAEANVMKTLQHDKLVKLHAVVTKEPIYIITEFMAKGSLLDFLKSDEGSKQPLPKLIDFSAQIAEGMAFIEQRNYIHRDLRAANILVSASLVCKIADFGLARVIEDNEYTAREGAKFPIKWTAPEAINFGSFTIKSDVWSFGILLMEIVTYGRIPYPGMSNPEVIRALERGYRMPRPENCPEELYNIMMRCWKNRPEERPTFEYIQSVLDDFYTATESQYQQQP
TbHK1 inh = T. brucei hexokinase 1 inhibition | recombinant TbHK1, G6PDH-coupled NADH A340 | actives 0.11% (n = 220,000) | inhibition, % at 10 µM;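 active = inhibition of 50% or more in the single-dose primary screen; inactive = inhibition below 50%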
RanGTP-Imp inh = inhibitors of RanGTP-importin-beta interaction, primary screen, biochemical, FRET, CFP-Ran, YFP-importin-beta, homogeneous. cell-free CFP-Ran/YFP-importin-beta FRET ratio. inhibition, % (test concentration not listed). actives 1.1% (n = 300,000);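 active = more than half of the replicate wells show a fall in the fluorescence ratio signal beyond about 16%, limit read from the data, passing the limit was not always enough; inconclusive = exactly half of the replicate wells pass the set limit; inactive = fewer than half of replicates pass the limit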
Runt-CBFb FRET = blocks binding of human RUNX1 Runt domain to CBFb; actives 0.46% (n = 220,000); Q01196+Q13951; Cerulean-Runt/Venus-CBFb FRET ratio 530/480, 1 h; inhibition, % at 20 µM;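 active = inhibition over about 50% at 20 µM in the single-dose screen, limit read from the data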
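Doses: 20 µM compound in 1% DMSO | Material: Cerulean-labeled Runt domain protein | Amount: Each fluorescent fusion protein 100 nM | Schedule: Two 1 h room-temperature incubations shielded from light | Measured by: FRET fluorescence | Evaluation: Loss of energy transfer signal | Controls: Unlabeled CBFb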
Runt-SMMHC FRET = Runt domain-CBFb-SMMHC interaction inhibition. Cerulean-Runt/Venus-CBFb-SMMHC FRET ratio 530/480, 1 h. inhibition, % at 20 µM. actives 0.74% (n = 220,000). AID 1434;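 active = mean inhibition across duplicate retests at 20 µM reaching about 50%, limit read from the data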;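 note: inhibitors lower the FRET ratio by blocking Runt binding to CBFb-SMMHC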
Hck-Nef confirm = confirmation of Hck-Nef kinase inhibitors. Recombinant Hck-YEEI:Nef, Z-Lyte FRET kinase assay. actives 28% (n = 1,300). calls only at 10 µM. shares compounds with Hck Nef HTS;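 active = average inhibition of at least 50%, with Z-scores no higher than 3 in both the phospho-tyrosine peptide and fluorescence counterscreens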
Each line names hits and unclear results; the compound was inactive in the other large screens (follow-up assays come after a bar, where shown).

CCOC(=O)C1=C(CSc2nc3c(cc2C#N)CN(C)CC3)OC(N)=C(C#N)C1c1ccc(Cl)cc1 (centres undefined)	RanGTP-Imp inh 27, Runt-SMMHC FRET 59
CCC(C)Nc1cc(C)c(C#N)c2nc3ccccc3n12 (centres undefined)	none (no result: Hck Nef HTS, TbHK1 inh, Runt-CBFb FRET, Runt-SMMHC FRET)
Cc1cc(NCC2CCCO2)n2c(nc3ccccc32)c1C#N (centres undefined)	Hck Nef HTS 95
COC(C)(C)c1cc(C(C)(C)C)nc(N)n1	Hck Nef HTS 102.2 | Hck-Nef confirm inactive
c1ccc(-c2noc(CN3CCN(c4cnccn4)CC3)n2)cc1	none
COc1cc(OC)c(OC)cc1CNCc1ccco1	none (no result: Hck Nef HTS, TbHK1 inh, Runt-CBFb FRET, Runt-SMMHC FRET)
O=C(CN1C(=O)CCS(=O)(=O)c2ccccc21)Nc1ccc(Cl)cc1	none (no result: Hck Nef HTS, TbHK1 inh, Runt-CBFb FRET, Runt-SMMHC FRET)
CCN(CC)S(=O)(=O)c1ccc(OC)c(NC(=O)COc2ccccc2[N+](=O)[O-])c1	Hck Nef HTS 53 | Hck-Nef confirm inactive
CC1=Nc2ccccc2/C1=C\c1nc(-c2ccccc2)oc1O	none
CC(C)c1cc(NCC2CCCO2)n2c(nc3ccccc32)c1C#N (centres undefined)	Hck Nef HTS 108
CN1CC=C2C(C#N)=C(N)C(C#N)(C#N)[C@H](c3cccs3)[C@H]2C1	RanGTP-Imp inh 54.6, Runt-SMMHC FRET 75.1
O=C(Nc1cc(S(=O)(=O)N2CCOCC2)ccc1N1CCCC1)c1ccc2c(c1)S(=O)(=O)c1ccccc1C2=O	Hck Nef HTS 65 | Hck-Nef confirm inactive
COc1ccc(OC)c(/C=C/C(=O)NCCc2nc3ccccc3[nH]2)c1	none
CCCCOc1ccc(C(=O)OCC(=O)NC2CCCC2)cc1	none (no result: Hck Nef HTS, TbHK1 inh, Runt-CBFb FRET, Runt-SMMHC FRET)
Cc1ccc2nc(CSc3nc(C)cc(C)c3C#N)[nH]c2c1	RanGTP-Imp inh 29
Cc1ccc(C(=O)Nc2cccc(-c3nc4ncccc4o3)c2)cc1	none
O=C(NC(=S)Nc1ccc(-c2nc3ncccc3o2)cc1)c1ccccc1F	Hck Nef HTS 52 | Hck-Nef confirm inactive
COc1ccc2oc(/C=C/N(C)C)c(C(=O)c3ccc(Cl)cc3)c2c1	Hck Nef HTS 98 | Hck-Nef confirm inactive
Cc1ccc(C)c(NC(=O)Cn2nc(-c3ccccc3)nc2-c2ccccc2)c1	Hck Nef HTS 59 | Hck-Nef confirm inactive
O=C1NN(c2cccc(Br)c2)C(=O)/C1=C/c1ccc(-c2cc([N+](=O)[O-])ccc2O)o1	Hck Nef HTS 98 | Hck-Nef confirm active
C#Cc1cccc(C(=O)N2CCCC(C(=O)c3ccc(OC)cc3C)C2)c1 (centres undefined)	none (no result: Hck Nef HTS, TbHK1 inh, Runt-CBFb FRET, Runt-SMMHC FRET)
O=C(O)[C@@H]1[C@@H]2C[C@@H]2CN1c1ncccc1[N+](=O)[O-]	none
C[N+](C)(C)C[C@H](O)CC(=O)[O-]	none (no result: Hck Nef HTS, TbHK1 inh, Runt-CBFb FRET, Runt-SMMHC FRET)
CCOc1ccc(-c2ccc(C=O)o2)c([N+](=O)[O-])c1	Hck Nef HTS 100 | Hck-Nef confirm inactive
COc1ccc(-c2noc(CCC(=O)N3CCN(c4cc(C)ccc4C)CC3)n2)cc1	none
O=C(NC1CCCCC1)C(c1ccncc1)N(C(=O)c1csnn1)c1ccccc1F (centres undefined)	none (no result: Hck Nef HTS, TbHK1 inh, Runt-CBFb FRET, Runt-SMMHC FRET)
CCN(CC(=O)NCc1cccs1)C(=O)CCC(=O)c1ccc(C)cc1	none (no result: Hck Nef HTS, TbHK1 inh, Runt-CBFb FRET, Runt-SMMHC FRET)
C[C@H](NC(=O)c1[nH]cnc1C(=O)Nc1ccc(CNC(=O)OC(C)(C)C)cc1)C(=O)OC(C)(C)C	Hck Nef HTS 57 | Hck-Nef confirm inactive
O=C(N/N=C/c1ccc([N+](=O)[O-])o1)c1cc(-c2ccc(-c3ccccc3)cc2)nc2ccccc12	Hck Nef HTS 198 | Hck-Nef confirm inactive
C=CCOC(=O)c1cc(-c2ccc(/C=C3\C(=O)NC(=O)C(C#N)=C3C)o2)ccc1Cl	Hck Nef HTS 90.9 (no result: RanGTP-Imp inh)
CN1CCc2c(sc(N)c2C(N)=O)C1	RanGTP-Imp inh 86.3, Runt-CBFb FRET 100.7, Runt-SMMHC FRET 142.7
C/C(CCN1CCc2nc(-c3ccccc3)c(-c3ccccc3)cc2C1)=N\O[C@@H](C)c1cn([C@H](CO)Cc2ccccc2)nn1	none
O=C(O)CC1S/C(=N/N=C/c2ccc(-c3ccc(Cl)cc3[N+](=O)[O-])o2)NC1=O (centres undefined)	none
CNCC(=O)N(CC(C)C)c1c(N)n(CC(C)C)c(=O)[nH]c1=O	Runt-SMMHC FRET 56
O=C(CSc1nnc(-c2ccc3c(c2)OCO3)o1)Nc1ncc(Cl)cc1Cl	none
